High-throughput results from PubChem BioAssay.
RGS4 block = inhibitors of human RGS4; HEK293 M3R/RGS4 inducible, Fluo-4 calcium flux; active compounds read high; triggered by carbachol at its EC20; B-score at 10 µM; actives 0.45% (n = 310,000); AID 463165;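 active means B-score, a plate-corrected calcium signal, over three deviations above library mean, with baseline fluorescence within five deviations of library mean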;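 further: RGS4 expression induced by doxycycline in cells with stable M3 receptor; B-score is computed from the integrated fluorescence ratio over baseline after carbachol; higher B-score means a larger calcium signal and so more RGS4 inhibition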
Target sequence (P49798 whole entry, looked up): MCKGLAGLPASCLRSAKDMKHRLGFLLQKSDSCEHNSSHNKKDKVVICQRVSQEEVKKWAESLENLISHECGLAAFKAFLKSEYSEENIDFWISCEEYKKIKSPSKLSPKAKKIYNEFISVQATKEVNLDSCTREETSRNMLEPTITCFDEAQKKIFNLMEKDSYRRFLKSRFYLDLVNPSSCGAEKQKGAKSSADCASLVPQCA
RGS4 pot = RGS4 potentiation or activation. HEK293 M3R/inducible RGS4, carbachol calcium flux Fluo4; active compounds read low. B-score at 10 µM. actives 0.92% (n = 310,000). AID 463111;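 active means B-score of the integrated calcium signal more than 4 SD below the library mean, with starting fluorescence not abnormally high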;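 further: negative B-score means reduced calcium response which marks RGS4 activation or potentiation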
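Assay system: HEK293 FlpIn-TREx cells, stable M3R, doxycycline-inducible RGS4 / Probe or stimulus: carbachol, ECmax concentration / Times: overnight RGS4 induction, 30 min dye load 37 °C, 20 min compound RT / Signal: kinetic calcium fluorescence imaging with Fluo4-AM dye, 2 µM / Measure: Agonist-evoked peak-minus-minimum fluorescence over baseline, integrated ratio, B score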
MrgX1 antag = human MrgX1 receptor antagonism, primary screen; Q96LB2; MRGX1-HEK293 calcium flux, Fluo-4, BAM8-22 antagonism; active compounds read low; B-score at 10 µM; actives 1.3% (n = 310,000);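 active means calcium-response B-score plate-corrected more than 3 library SD below zero, starting fluorescence within 5 deviations, no agonist response on first addition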;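 further: peak minus trough fluorescence over baseline after final BAM8-22 challenge near maximal dose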
Target sequence (Q96LB2 whole entry, looked up): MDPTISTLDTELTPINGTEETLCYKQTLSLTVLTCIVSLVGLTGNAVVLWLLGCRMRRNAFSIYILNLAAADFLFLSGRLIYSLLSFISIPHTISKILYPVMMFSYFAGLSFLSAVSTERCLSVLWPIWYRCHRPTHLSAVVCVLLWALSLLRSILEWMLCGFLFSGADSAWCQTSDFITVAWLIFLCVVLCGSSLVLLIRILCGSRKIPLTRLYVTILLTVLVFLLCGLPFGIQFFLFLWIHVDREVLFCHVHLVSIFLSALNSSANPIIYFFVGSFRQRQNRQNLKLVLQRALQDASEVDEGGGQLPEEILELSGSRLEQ
MrgX1 PAM = allosterically activates human MrgX1 receptor signaling; Q96LB2; MrgX1-HEK293, Fluo-4 calcium flux, FDSS; active compounds read high; B-score at 10 µM; actives 0.63% (n = 310,000);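 active means plate-corrected calcium response at least 3 library SD above typical, normal starting fluorescence, not activating the receptor alone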;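 further: compound read alongside a low EC10 to EC30 dose of BAM8-22 agonist; peak minus trough fluorescence over baseline measured at the second addition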
MrgX1 ag = agonists of human MrgX1 receptor. MrgX1-HEK293 cells, Fluo-4 calcium fluorescence, agonist mode; active compounds read high. B-score at 10 µM. actives 0.44% (n = 310,000). AID 588627;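 active means calcium response B-score plate-corrected fluorescence ratio at least 3 library SD, with starting fluorescence B-score inside 5 SD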
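System: HEK293 cells stably expressing human MrgX1 receptor; Dosing: test compound in the initial addition of three; Schedule: overnight plating, then 30 min 37 °C plus 30 min room-temperature dye loading; Detection: kinetic calcium dye fluorescence, Fluo-4 NW; Controls: per-plate positive and negative controls for Z′ factor.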
RGS4 inh valid = RGS4 inhibitor validation | shares compounds with RGS4 block | HEK293 M3R/RGS4, carbachol calcium Fluo-4 fluorescence; carbachol added at its EC20; 0 = buffer wells, 100 = carbachol control | calcium response, % at 10 µM | actives 65% (n = 1,700);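 active means duplicate-averaged calcium response above the buffer-only control mean plus 5 SD of those controls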;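 further: integrated fluorescence ratio F max minus min over baseline F0; higher response in RGS4-induced cells means RGS4 inhibition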
RGS4 uninduced = counter-screen for RGS4 inhibitors: effect in non-induced cells. shares compounds with RGS4 block. HEK293 M3R non-induced, carbachol calcium Fluo-4; submaximal (EC20) carbachol stimulus; buffer wells 0%, carbachol control wells 100%. activity (percent), % at 10 µM. actives 20% (n = 1,900); call rule not given here;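 further: RGS4 induction absent so cells express M3R without RGS4; higher means more calcium signal and flags a non-specific hit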
M3R basal Ca ctr = second RGS4 inhibitor counter-screen in uninduced cells lacking carbachol; shares compounds with RGS4 block; HEK293 M3R/RGS4 non-induced, Fluo-4 calcium, no carbachol; normalised: buffer wells 0%, carbachol wells 100%; calcium response (agonist-mode artifact), % at 10 µM; actives 22% (n = 1,900); AID 493001;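 active means duplicate-averaged calcium rise in uninduced cells above buffer wells' mean plus 5 SD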
Hits are given with their value. Sampled rows, rich in hits. Any-hit rate of the full collection: about 3.5%.

`C=CCNc1ncnc2c1ncn2C1OC(CO)C(O)C1O` (stereo not given) gave RGS4 block 4.8, RGS4 pot inactive, MrgX1 antag inactive, MrgX1 PAM inactive, MrgX1 ag inactive, RGS4 inh valid 18%, RGS4 uninduced 67% and M3R basal Ca ctr inactive.
Screening CC(C)(C)c1cc(-n2ccnc2)n2ncc(-c3ccc(Cl)cc3)c2n1 returned RGS4 block 4.7, RGS4 pot inactive, MrgX1 antag inactive, MrgX1 PAM inactive, MrgX1 ag inactive, RGS4 inh valid 14%, RGS4 uninduced inactive and M3R basal Ca ctr inactive.
`Cc1csc(=O)n1CC(=O)OCC(=O)Nc1ccc(F)c(F)c1` gave RGS4 block inactive, RGS4 pot inactive, MrgX1 antag inactive, MrgX1 PAM inactive and MrgX1 ag inactive.
CCOC(=O)c1ccc(NC(=S)N2CCC(O)CC2)cc1 was read as RGS4 block inactive, RGS4 pot inactive, MrgX1 antag inactive, MrgX1 PAM inactive and MrgX1 ag inactive.
Screening Cc1ccc(N(CC(=O)NC2CCCCC2)C(=O)CCCC(=O)Nc2ccccn2)cc1 returned RGS4 block inactive, RGS4 pot inactive, MrgX1 antag inactive, MrgX1 PAM inactive and MrgX1 ag inactive.
CN(C)CCNC(=O)Cn1ccc2cc(S(=O)(=O)N3CCCCCC3)ccc21 was read as RGS4 block inactive, RGS4 pot inactive, MrgX1 antag inactive, MrgX1 PAM inactive and MrgX1 ag inactive.
For CCc1ccc2nc(N3C(=O)C(O)=C(C(=O)c4ccco4)C3c3cccs3)sc2c1 (stereo not given) the results were RGS4 block inactive, RGS4 pot inactive, MrgX1 antag inactive, MrgX1 PAM inactive and MrgX1 ag inactive.
`CCc1cccc(NC(=O)C2CCN(S(=O)(=O)c3ccc4c(c3)NC(=O)CO4)CC2)c1` gave RGS4 block inactive, RGS4 pot inactive, MrgX1 antag inactive, MrgX1 PAM inactive and MrgX1 ag inactive.
Screening Cc1cc(C)c2[nH]c(=O)c(C(c3nnnn3C(C)(C)C)N(Cc3ccco3)CC3CCCO3)cc2c1 (stereo not given) returned RGS4 block inactive, RGS4 pot inactive, MrgX1 antag inactive, MrgX1 PAM inactive, MrgX1 ag inactive, RGS4 inh valid inactive, RGS4 uninduced inactive and M3R basal Ca ctr inactive.
Screening OCC1CCCN1C(=S)Nc1ccccc1 (stereo not given) returned RGS4 block inactive, RGS4 pot inactive, MrgX1 antag inactive, MrgX1 PAM inactive and MrgX1 ag inactive.
For CCOC(=O)C1CCN(Cc2cc(=O)oc3cc(C)c(Cl)cc23)CC1 the results were RGS4 block 9.3, RGS4 pot inactive, MrgX1 antag inactive, MrgX1 PAM inactive, MrgX1 ag inactive, RGS4 inh valid 5.0%, RGS4 uninduced inactive and M3R basal Ca ctr inactive.
CC(=O)OCCCNc1cc(Sc2nc3ccccc3s2)c2nonc2c1[N+](=O)[O-] was read as RGS4 block 4.72, RGS4 pot inactive, MrgX1 antag inactive, MrgX1 PAM inactive, MrgX1 ag inactive, RGS4 inh valid inactive, RGS4 uninduced inactive and M3R basal Ca ctr 113.0%.
`Cc1cc(C)c2nc(NNC(=O)c3ccc(S(=O)(=O)N4CC(C)CC(C)C4)cc3)sc2c1` (stereo not given) gave RGS4 block inactive, RGS4 pot inactive, MrgX1 antag inactive, MrgX1 PAM inactive, MrgX1 ag inactive, RGS4 uninduced inactive and M3R basal Ca ctr inactive.
Screening O=C(Nc1cc(S(=O)(=O)N2CCOCC2)ccc1Cl)C(=O)c1c(-c2ccccc2)cc2ccccn12 returned RGS4 block inactive, RGS4 pot inactive, MrgX1 antag inactive, MrgX1 PAM inactive and MrgX1 ag inactive.
`Oc1ccc(NC(=S)N=Nc2c(O)[nH]c3ccc(Br)cc23)cc1` gave RGS4 block inactive and RGS4 pot inactive.
Screening COc1ccc(NC(=O)CCn2cccc2)c(OC)c1 returned RGS4 block inactive, RGS4 pot inactive, MrgX1 antag inactive, MrgX1 PAM inactive and MrgX1 ag inactive.
Screening NS(=O)(=O)c1ccc(CCNC(=O)c2ccccc2Cc2ccccc2)cc1 returned RGS4 block inactive, RGS4 pot inactive, MrgX1 antag inactive, MrgX1 PAM inactive and MrgX1 ag inactive.
Screening O=C/C=C/c1c(-c2ccccc2)cc2oc3ccccc3cc1-2 returned RGS4 block 24.2, RGS4 pot inactive, MrgX1 antag inactive, MrgX1 PAM inactive, MrgX1 ag 35, RGS4 inh valid 15.5%, RGS4 uninduced inactive and M3R basal Ca ctr inactive.
Screening CC(NC(=O)/C(C#N)=C/c1ccc([N+](=O)[O-])o1)c1ccccc1 (stereo not given) returned RGS4 block 6.2, RGS4 pot inactive, MrgX1 antag inactive, MrgX1 PAM inactive, MrgX1 ag inactive, RGS4 inh valid 16%, RGS4 uninduced inactive and M3R basal Ca ctr 8.5%.
Screening N#Cc1c(N)nc(SCc2ccccn2)c(C#N)c1-c1cccs1 returned RGS4 block 4.7, RGS4 pot inactive, MrgX1 antag inactive, MrgX1 PAM inactive, MrgX1 ag inactive, RGS4 inh valid 9.0%, RGS4 uninduced 42% and M3R basal Ca ctr inactive.
`Cc1ccc(C(=O)CC(C(=O)O)n2cnc([N+](=O)[O-])n2)cc1` (stereo not given) gave RGS4 block 5.58, RGS4 pot inactive, MrgX1 antag inactive, MrgX1 PAM inactive, MrgX1 ag inactive, RGS4 inh valid 14.5%, RGS4 uninduced inactive and M3R basal Ca ctr inactive.
Screening CC(C)[C@H](NC(=O)c1ccccc1Cl)C(=O)OCc1cc([N+](=O)[O-])cc2c1OCOC2 returned RGS4 block inactive, RGS4 pot inactive, MrgX1 antag inactive, MrgX1 PAM inactive and MrgX1 ag inactive.
